The source made the active and inactive calls. The rule behind the calls is not given here.

Consider seven molecules from ChEMBL document CHEMBL1157319, “Altenuene derivatives from an unidentified freshwater fungus in the family Tubeufiaceae” (2006).

In one assay the test system is Bacillus subtilis. Put plainly: Antibacterial activity against Bacillus subtilis ATCC 6051 at 100 ug/disk by disk diffusion method. In kind it is functional. The note with it: for zone of inhibition at 100 µg/disc: read-out: IZ. The gist of the method:
(§1)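 Paper disks each loaded with 100 µg of test material; gentamicin sulfate at 25 µg/disk served as the positive standard. Read-out was the diameter of the inhibition zone in mm. The same panel also included Escherichia coli ATCC 25922.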
(In general: Agar diffusion results depend on both activity and mobility in agar.)

The subject of a further assay is Staphylococcus aureus. Kind of assay: Antibacterial activity against Staphylococcus aureus ATCC 29213 at 100 ug/disk by disk diffusion method. In kind it is functional. Particulars: for zone of inhibition at 100 µg/disc: read-out: IZ. The gist of the method: as §1
A further assay deals with Candida albicans. Put plainly: Antifungal activity against Candida albicans ATCC 14053 at 200 ug/disk by disk diffusion method. In kind it is functional, organism-based.
The subject of a further assay is Aspergillus flavus. Put plainly: Antifungal activity against Aspergillus flavus NRRL 6541 at 200 ug/disk by disk diffusion method. In kind it is functional, organism-based.
In a further assay the test system is Fusarium verticillioides. Put plainly: Antifungal activity against Fusarium verticillioides NRRL 25457 at 200 ug/disk by disk diffusion method. In kind it is functional, organism-based.

`COc1cc(O)c2c(c1)C1=C[C@@H](O)[C@@H](O)C[C@]1(C)OC2=O`: the result in the assay with Bacillus subtilis was inactive.
Regarding `COc1cc(O)c2c(c1)[C@H]1C[C@H](O)[C@@H](O)C[C@]1(C)OC2=O`, the result in the assay on Staphylococcus aureus, with Candida albicans, in the assay with Bacillus subtilis, in the assay on Aspergillus flavus and in the assay on Fusarium verticillioides was inactive.
Take `COc1cc(O)c2c(c1)C1=C[C@H](O)[C@@H](O)C[C@]1(C)OC2=O` [ALTENUENE]: the zone of inhibition at 100 µg/disc stood at 18 mm with Staphylococcus aureus and 20 mm in the assay on Bacillus subtilis.
Turning to `COc1cc(O)c2c(c1)C1=CC(=O)[C@H](O)C[C@]1(C)OC2=O` [DEHYDROALTENUENE A], the result in the assay on Candida albicans, in the assay with Aspergillus flavus and in the assay on Fusarium verticillioides was inactive. In addition, in the assay on Bacillus subtilis, the zone of inhibition at 100 µg/disc was found to be 13 mm.
As for `COc1cc(O)c2c(c1)C1=CC(=O)[C@@H](O)C[C@]1(C)OC2=O` [DEHYDROALTENUENE B], the zone of inhibition at 100 µg/disc in the assay on Staphylococcus aureus was 14 mm; with Bacillus subtilis it was 20 mm. Moreover, the result in the assay on Candida albicans, in the assay with Aspergillus flavus and in the assay with Fusarium verticillioides was inactive.
Consider `COc1cc(O)c2c(c1)[C@H]1C[C@@H](O)[C@@H](O)C[C@]1(C)OC2=O` [DIHYDROALTENUENE A], for which the zone of inhibition at 100 µg/disc in the assay on Staphylococcus aureus stood at 14 mm; with Bacillus subtilis, 50 mm. In addition, the outcome in the assay with Candida albicans, in the assay on Aspergillus flavus and in the assay with Fusarium verticillioides was inactive.
On to `COc1cc(O)c2c(c1)C1=C[C@@H](O)[C@H](O)C[C@]1(C)OC2=O` [ISOALTENUENE], for which the zone of inhibition at 100 µg/disc in the assay on Bacillus subtilis was 30 mm.
